For one experiment, the species on record is Bos taurus. The experiment is described as follows: Displacement of [3H]flumazenil from benzodiazepine receptor in bovine brain membranes at 10 uM. Format: cell membranes. The method in brief: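 Bovine cerebral cortex membranes, freeze-thawed once and washed in 50 mM Tris-citrate pH 7.4, used for competition against [3H]flumazenil. Test compound at a fixed 10 µM; read-out is % inhibition of specific binding, as mean of three determinations run in triplicate.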

Experiment [1] is described as follows: Displacement of [3H]flumazenil from benzodiazepine receptor in bovine brain membranes. In kind it is cell membranes, Bos taurus.
Experiment [2] has as its target GABA A receptor alpha-5/beta-3/gamma-2 (Rattus norvegicus, UniProt P18508+P19969+P63079). Kind of experiment: Displacement of [3H]flumazenil from rat GABAA alpha-5-beta-3-gamma-2 expressed in HEK293 cells. In kind it is cell-based. The method in brief:
(§1)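 Crude membranes from HEK293 cells stably expressing rat GABAA subtypes, cells grown in DMEM/F-12 with 10% FBS at 37 °C, 5% CO2. Homogenized in 10 mM potassium phosphate pH 7.4, spun at 48 000g for 30 min at 4 °C, washed twice, resuspended with 100 mM KCl. [3H]flumazenil displacement; Ki as mean ± SEM of three determinations in triplicate.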
For orientation: Displacement assays read how much labelled ligand stays bound in the presence of the test substance.

Experiment [3] deals with GABA-A receptor; alpha-1/beta-2/gamma-2 (Rattus norvegicus, UniProt P18508+P62813+P63138). Kind of experiment: Displacement of [3H]flumazenil from rat GABAA alpha-1-beta-2-gamma-2 expressed in HEK293 cells. Format: cell-based. The method in brief:
as §1

Experiment [4] concerns the target GABA A receptor alpha-2/beta-2/gamma-2 (Rattus norvegicus, UniProt P18508+P23576+P63138). Kind of experiment: Displacement of [3H]flumazenil from rat GABAA alpha-2-beta-2-gamma-2 expressed in HEK293 cells. In kind it is cell-based. The method in brief: as §1
Experiment [5] addresses GABA A receptor alpha-2/beta-2/gamma-2 (Rattus norvegicus) (UniProt P18508+P23576+P63138). Kind of experiment: Displacement of [3H]flumazenil from rat GABAA alpha-2-beta-2-gamma-2 expressed in HEK293 cells at 10 uM. In kind it is cell-based. The method in brief:
(§2)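 [3H]flumazenil competition in membranes of HEK293 cells stably expressing rat GABAA subtypes, prepared in 10 mM potassium phosphate pH 7.4 (48 000g, 4 °C, two washes, final buffer with 100 mM KCl). Single test concentration of 10 µM; % inhibition of specific binding, mean ± SEM of three determinations in triplicate.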

Experiment [6] addresses GABA A receptor alpha-5/beta-3/gamma-2 (Rattus norvegicus) (UniProt P18508+P19969+P63079). Kind of experiment: Displacement of [3H]flumazenil from rat GABAA alpha-5-beta-3-gamma-2 expressed in HEK293 cells at 10 uM. Format: cell-based. The method in brief:
as §2

The subject of a further experiment is Mus musculus. Kind of experiment: Decrease in spontaneous motor activity in Balb/C mouse at 10 mg/kg, ip. In kind it is functional, organism-based. Set-up: dose 10 mg/kg.
Experiment [7] deals with GABA-A receptor; alpha-1/beta-2/gamma-2 (Rattus norvegicus) (UniProt P18508+P62813+P63138). The experiment is described as follows: Agonist activity at rat GABAA alpha-1-beta-2-gamma-2 expressed in HEK293 cells assessed as chloride influx. Format: functional, cell-based.

Molecules are shown by their SMILES. The source made the active and inactive calls. The rule behind the calls is not given here.

From ChEMBL document CHEMBL1142972, “Novel N-substituted indol-3-ylglyoxylamides probing the LDi and L1/L2 lipophilic regions of the benzodiazepine receptor site in search for subtype-selective ligands” (J Med Chem, 2007) come the findings set out here.

As usually defined, the inhibition is the percentage by which the read-out fell short of the control. Low readings indicate a response near the control, high ones a response far below the control. The Ki is a dissociation constant, usually derived from enzyme kinetics or from competition with a known ligand. The low end stands for tighter binding, the high end for weaker binding.

Sequence of GABA-A receptor; alpha-1/beta-2/gamma-2 (P18508 whole entry): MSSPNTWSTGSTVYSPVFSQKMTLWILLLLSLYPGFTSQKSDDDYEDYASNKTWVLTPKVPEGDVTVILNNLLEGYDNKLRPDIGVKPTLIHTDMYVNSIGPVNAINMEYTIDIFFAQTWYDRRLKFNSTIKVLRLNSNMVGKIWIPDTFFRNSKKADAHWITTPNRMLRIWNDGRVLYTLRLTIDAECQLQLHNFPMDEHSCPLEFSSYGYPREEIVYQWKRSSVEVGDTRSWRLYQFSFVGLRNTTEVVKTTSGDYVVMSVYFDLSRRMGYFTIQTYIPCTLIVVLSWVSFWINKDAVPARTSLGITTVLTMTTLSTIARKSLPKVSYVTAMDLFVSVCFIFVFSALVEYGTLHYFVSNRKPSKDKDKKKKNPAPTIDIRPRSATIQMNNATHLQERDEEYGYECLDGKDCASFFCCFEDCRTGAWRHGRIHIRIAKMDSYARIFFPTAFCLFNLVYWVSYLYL
Sequence of GABA-A receptor; alpha-1/beta-2/gamma-2 (P62813 whole entry): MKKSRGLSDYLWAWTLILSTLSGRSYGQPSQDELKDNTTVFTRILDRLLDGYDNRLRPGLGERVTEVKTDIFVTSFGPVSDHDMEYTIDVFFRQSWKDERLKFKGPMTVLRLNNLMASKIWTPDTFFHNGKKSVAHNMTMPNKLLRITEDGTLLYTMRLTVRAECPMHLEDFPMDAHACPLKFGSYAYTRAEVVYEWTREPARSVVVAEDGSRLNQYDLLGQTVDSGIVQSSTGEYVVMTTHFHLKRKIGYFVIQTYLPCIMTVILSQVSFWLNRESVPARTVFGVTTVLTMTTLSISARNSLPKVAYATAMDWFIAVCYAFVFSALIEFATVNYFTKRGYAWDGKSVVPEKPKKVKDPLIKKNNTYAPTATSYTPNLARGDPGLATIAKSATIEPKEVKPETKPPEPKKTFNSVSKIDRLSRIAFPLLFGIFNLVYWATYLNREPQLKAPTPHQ
Sequence of GABA-A receptor; alpha-1/beta-2/gamma-2 (P63138 whole entry): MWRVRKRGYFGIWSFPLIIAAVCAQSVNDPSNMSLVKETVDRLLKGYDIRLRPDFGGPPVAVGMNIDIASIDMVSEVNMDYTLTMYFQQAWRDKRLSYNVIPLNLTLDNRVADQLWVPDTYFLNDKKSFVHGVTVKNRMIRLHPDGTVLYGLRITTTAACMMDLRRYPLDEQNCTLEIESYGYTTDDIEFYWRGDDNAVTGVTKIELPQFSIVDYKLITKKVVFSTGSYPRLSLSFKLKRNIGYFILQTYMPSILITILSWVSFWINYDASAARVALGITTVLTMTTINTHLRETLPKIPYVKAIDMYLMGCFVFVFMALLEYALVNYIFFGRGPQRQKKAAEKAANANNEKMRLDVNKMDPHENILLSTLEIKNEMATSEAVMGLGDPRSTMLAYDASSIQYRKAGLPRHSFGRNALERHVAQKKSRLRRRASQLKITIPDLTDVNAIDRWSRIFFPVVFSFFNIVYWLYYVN
Sequence of GABA A receptor alpha-5/beta-3/gamma-2 (P18508 whole entry): as the sequence (P18508 whole entry) above
Sequence of GABA A receptor alpha-5/beta-3/gamma-2 (P19969 whole entry): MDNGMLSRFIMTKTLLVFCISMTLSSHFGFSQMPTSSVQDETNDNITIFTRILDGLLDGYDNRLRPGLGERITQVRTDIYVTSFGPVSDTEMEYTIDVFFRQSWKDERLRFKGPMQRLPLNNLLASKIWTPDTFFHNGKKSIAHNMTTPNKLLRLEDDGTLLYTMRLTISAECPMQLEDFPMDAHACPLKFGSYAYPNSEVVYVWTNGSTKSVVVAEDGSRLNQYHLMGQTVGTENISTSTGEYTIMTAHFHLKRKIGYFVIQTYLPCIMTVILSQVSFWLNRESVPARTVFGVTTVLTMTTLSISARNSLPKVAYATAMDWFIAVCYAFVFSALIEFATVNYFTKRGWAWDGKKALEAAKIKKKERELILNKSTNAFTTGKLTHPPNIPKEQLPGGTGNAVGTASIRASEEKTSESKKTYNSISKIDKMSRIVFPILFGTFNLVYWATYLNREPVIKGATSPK
Sequence of GABA A receptor alpha-5/beta-3/gamma-2 (P63079 whole entry): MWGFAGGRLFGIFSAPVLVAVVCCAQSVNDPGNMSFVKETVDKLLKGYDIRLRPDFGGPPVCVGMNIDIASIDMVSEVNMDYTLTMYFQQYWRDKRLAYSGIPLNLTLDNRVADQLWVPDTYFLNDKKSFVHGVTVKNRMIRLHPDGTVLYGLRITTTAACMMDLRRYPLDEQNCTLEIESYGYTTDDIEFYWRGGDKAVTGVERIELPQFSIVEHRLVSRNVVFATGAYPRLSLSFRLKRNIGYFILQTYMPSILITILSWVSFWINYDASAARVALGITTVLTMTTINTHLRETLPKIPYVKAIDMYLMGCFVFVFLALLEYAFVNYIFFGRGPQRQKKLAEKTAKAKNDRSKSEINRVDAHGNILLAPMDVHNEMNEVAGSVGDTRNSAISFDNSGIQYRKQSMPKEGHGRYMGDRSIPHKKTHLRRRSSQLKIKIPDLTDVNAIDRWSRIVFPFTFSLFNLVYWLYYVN
Sequence of GABA A receptor alpha-2/beta-2/gamma-2 (P18508 whole entry): as the sequence (P18508 whole entry) above
Sequence of GABA A receptor alpha-2/beta-2/gamma-2 (P23576 whole entry): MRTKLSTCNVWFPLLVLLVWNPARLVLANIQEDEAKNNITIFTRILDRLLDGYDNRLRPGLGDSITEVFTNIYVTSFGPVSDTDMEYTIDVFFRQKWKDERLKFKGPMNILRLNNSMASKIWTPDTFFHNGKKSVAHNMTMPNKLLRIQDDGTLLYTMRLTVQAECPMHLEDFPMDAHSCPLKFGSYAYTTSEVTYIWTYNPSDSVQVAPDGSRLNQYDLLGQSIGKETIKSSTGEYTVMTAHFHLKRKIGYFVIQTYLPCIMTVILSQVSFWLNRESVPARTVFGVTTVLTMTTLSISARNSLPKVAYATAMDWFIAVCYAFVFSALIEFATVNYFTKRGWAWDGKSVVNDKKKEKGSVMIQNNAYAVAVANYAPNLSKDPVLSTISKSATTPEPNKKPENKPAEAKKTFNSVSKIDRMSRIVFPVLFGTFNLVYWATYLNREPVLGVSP
Sequence of GABA A receptor alpha-2/beta-2/gamma-2 (P63138 whole entry): as the sequence (P63138 whole entry) above

`C[Si](C)(C)C#Cc1ccc(CNC(=O)C(=O)c2c[nH]c3ccccc23)cc1` had an inhibition in the experiment listed under Bos taurus of 29%.
On to `Cc1ccc(CNC(=O)C(=O)c2c[nH]c3ccccc23)cc1`, for which affinity in experiment [1] was put at a Ki of 606 nM.
Still for that read-out and setting: as for `CC(C)NC(=O)C(=O)c1c[nH]c2ccccc12`, the figure is 2690 nM.
On the same count and under the same terms, as for `CC(C)(C)NC(=O)C(=O)c1c[nH]c2ccc([N+](=O)[O-])cc12`, the figure is 2800 nM.
Consider `CC(C)NC(=O)C(=O)c1c[nH]c2ccc([N+](=O)[O-])cc12`, for which the Ki in experiment [2] is 498 nM; in experiment [3] it was 15 nM; in experiment [1] it was 57.8 nM; in experiment [4], 175 nM.
As for `CCCCCNC(=O)C(=O)c1c[nH]c2ccccc12`, the affinity in experiment [1] corresponds to a Ki of 1480 nM.
Take `O=C(NCc1ccc(Br)cc1)C(=O)c1c[nH]c2ccc([N+](=O)[O-])cc12`: the inhibition in the experiment filed under Bos taurus came to 31%.
Same read-out and setting: as for `CCCCCCNC(=O)C(=O)c1c[nH]c2ccc([N+](=O)[O-])cc12`, the figure is 53%.
In experiment [1], `CCCCCNC(=O)C(=O)c1c[nH]c2ccc([N+](=O)[O-])cc12` registered a Ki of 4100 nM.
The compound `CCc1ccc(CNC(=O)C(=O)c2c[nH]c3ccc([N+](=O)[O-])cc23)cc1` showed an inhibition in the experiment filed under Bos taurus of 42%.
With `CC#Cc1ccc(CNC(=O)C(=O)c2c[nH]c3ccccc23)cc1`, the inhibition in [5] stood at 16%; in experiment [6], 13%. In addition, the results for the Ki in experiment [3] and in experiment [1] were 881 nM and 3280 nM, respectively.
For `O=C(NCc1ccc(Br)cc1)C(=O)c1c[nH]c2ccccc12`, the Ki in experiment [2] is 1440 nM; in [3], 17 nM; in experiment [1] it was 93 nM; in experiment [4] it was 81 nM.
In [1], `CCC(C)NC(=O)C(=O)c1c[nH]c2ccc([N+](=O)[O-])cc12` (stereo unspecified) showed a Ki of 412 nM.
`C[Si](C)(C)C#Cc1ccc(CNC(=O)C(=O)c2c[nH]c3ccc([N+](=O)[O-])cc23)cc1` yielded an inhibition in the experiment filed under Bos taurus of 21%.
On the same count and under the same terms, as for `CC(C)CNC(=O)C(=O)c1c[nH]c2ccc([N+](=O)[O-])cc12`, the figure is 5%.
In the case of `O=C(NCc1ccccc1)C(=O)c1c[nH]c2ccccc12`, the inhibition in [5] was determined as 39%; in [6], 46%. The Ki in experiment [3] turned out to be 346 nM; in experiment [1], 120 nM.
With `C#Cc1ccc(CNC(=O)C(=O)c2c[nH]c3ccccc23)cc1`, the Ki in experiment [2] turned out to be 1150 nM; in [3] it was 250 nM; in experiment [1] it was 164 nM; in experiment [4], 414 nM.
In the same order, the values of `CCCCNC(=O)C(=O)c1c[nH]c2ccc([N+](=O)[O-])cc12` are 943 nM, 125 nM, 110 nM and 553 nM.
In experiment [1], `O=C1CN=C(c2ccccc2Cl)c2cc([N+](=O)[O-])ccc2N1` [CLONAZEPAM] had an inhibitory constant (Ki) of 0.85 nM.
`CCc1ccc(CNC(=O)C(=O)c2c[nH]c3ccccc23)cc1` displayed an inhibition in [6] of 40%. Moreover, the values for the Ki in experiment [3], in experiment [1] and in experiment [4] were 559 nM, 2160 nM and 1600 nM, respectively.
As to `CCCCNC(=O)C(=O)c1c[nH]c2ccccc12`, the inhibition in experiment [5] amounted to 7%; in [6], 28%. Moreover, the results for the Ki in experiment [3] and in [1] were 1170 nM and 3720 nM, respectively.
In turn, `C[Si](C)(C)CC#Cc1ccc(CNC(=O)C(=O)c2c[nH]c3ccc([N+](=O)[O-])cc23)cc1` showed an inhibition in the experiment listed under Bos taurus of 0%.
Take `Cc1ccc(-c2nc3ccc(C)cn3c2CC(=O)N(C)C)cc1`: in the experiment with Mus musculus, the outcome was Active.
In the experiment filed under Bos taurus, `CC#Cc1ccc(CNC(=O)C(=O)c2c[nH]c3ccc([N+](=O)[O-])cc23)cc1` displayed an inhibition of 0%.
Regarding `CC(C)(C)NC(=O)C(=O)c1c[nH]c2ccccc12`, in the experiment listed under Bos taurus, the inhibition stood at 7%.
Take `O=C(NCc1ccccc1)C(=O)c1c[nH]c2ccc([N+](=O)[O-])cc12`: the inhibition in [5] was 32%; in experiment [6], 44%. In addition, the figures for the Ki in [3] and in [1] were 65 nM and 117 nM, respectively.
Regarding `CN1C(=O)CN=C(c2ccccc2)c2cc(Cl)ccc21` [DIAZEPAM], the Activity in experiment [7] came to 72%. Moreover, affinity in experiment [1] was put at a Ki of 10 nM.
Take `CCC(C)NC(=O)C(=O)c1c[nH]c2ccccc12` (stereo unspecified): the inhibition in the experiment listed under Bos taurus was determined as 34%.
Still for that read-out and setting: as for `C#Cc1ccc(CNC(=O)C(=O)c2c[nH]c3ccc([N+](=O)[O-])cc23)cc1`, the figure is 28%; as for `C[Si](C)(C)CC#Cc1ccc(CNC(=O)C(=O)c2c[nH]c3ccccc23)cc1`, 3%.
Take `CCCCCCNC(=O)C(=O)c1c[nH]c2ccccc12`: the affinity in experiment [1], expressed as Ki, was 1650 nM.
`Cc1ccc(CNC(=O)C(=O)c2c[nH]c3ccc([N+](=O)[O-])cc23)cc1`: the inhibition in experiment [5] and in [6] was 0% throughout. For the same compound, the outcome in the experiment with Mus musculus was Active. Moreover, the Activity in [7] worked out at 78%. For the same compound, the results for the Ki in [3] and in experiment [1] were 31.3 nM and 88 nM, respectively.
In the experiment listed under Bos taurus, `CC(C)CNC(=O)C(=O)c1c[nH]c2ccccc12` yielded an inhibition of 43%.
